Each block holds one compound with its values, some of them ahead of it. The source made the active and inactive calls. No cut-off for these calls is given here.
Tests used:
[1] = Solubility of the compound in water; assay type: physicochemical
NCI-H460 = test: Cytotoxicity against human NCI-H460 cells after 24 hrs by SRB assay; assay type: functional, cell-based; conditions: NCI-H460, 24 h
Procedure, shortened: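 NCI-H460 cells were grown in RPMI-1640 with L-glutamine, 10% heat-inactivated FCS and 50 μg/mL gentamicin. Cells were seeded at about 10% confluence and allowed to recover for 24 h. They were exposed to varying concentrations for 24 h, washed, then cultured a further 48 h. Surviving cells were measured by SRB. IC50 is the 50% reduction in cell number versus vehicle, from dose–response curve fitting; means of at least three experiments.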

Histone deacetylase 11 = biological target: T1, Histone deacetylase 11 (Homo sapiens, UniProt Q96DB2); test: Inhibition of HDAC11 (unknown origin) using fluorogenic tetrapeptide RHKK(Ac) substrate by fluorescence assay
T1 sequence (Q96DB2 whole entry): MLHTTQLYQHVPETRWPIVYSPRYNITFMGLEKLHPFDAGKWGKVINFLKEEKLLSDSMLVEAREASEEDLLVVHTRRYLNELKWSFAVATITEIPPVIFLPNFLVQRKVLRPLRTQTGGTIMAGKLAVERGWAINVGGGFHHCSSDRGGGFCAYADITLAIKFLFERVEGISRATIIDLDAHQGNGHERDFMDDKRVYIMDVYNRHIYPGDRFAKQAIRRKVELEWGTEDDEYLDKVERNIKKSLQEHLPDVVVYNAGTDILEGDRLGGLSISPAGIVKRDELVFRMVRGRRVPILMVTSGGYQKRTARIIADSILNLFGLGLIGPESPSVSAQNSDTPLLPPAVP

Histone deacetylase 2 = Histone deacetylase 2 (Homo sapiens, UniProt Q92769); test: Inhibition of HDAC2 (unknown origin) using fluorogenic tetrapeptide RHKK(Ac) substrate at <50 uM by fluorescence assay
Histone deacetylase 2, sequence (Q92769 whole entry, the tested form may be a part): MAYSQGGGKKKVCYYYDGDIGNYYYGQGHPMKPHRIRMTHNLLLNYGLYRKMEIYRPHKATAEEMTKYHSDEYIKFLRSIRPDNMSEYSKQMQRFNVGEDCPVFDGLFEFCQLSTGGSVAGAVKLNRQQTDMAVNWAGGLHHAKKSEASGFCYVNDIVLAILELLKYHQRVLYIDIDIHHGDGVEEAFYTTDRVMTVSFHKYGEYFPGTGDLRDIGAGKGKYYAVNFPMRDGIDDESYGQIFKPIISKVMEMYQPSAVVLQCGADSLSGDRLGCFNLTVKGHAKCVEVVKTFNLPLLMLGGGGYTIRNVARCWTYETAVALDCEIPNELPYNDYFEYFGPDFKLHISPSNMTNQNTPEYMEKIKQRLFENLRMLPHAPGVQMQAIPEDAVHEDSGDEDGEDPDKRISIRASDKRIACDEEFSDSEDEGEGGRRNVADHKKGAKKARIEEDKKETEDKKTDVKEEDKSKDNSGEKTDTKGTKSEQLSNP
Procedure, shortened: (§1)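 Fluorogenic assay with the tetrapeptide RHKK(Ac) substrate (p53 residues 379–382) at 50 μM.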

[2] = biological target: T2, Protein deacetylase HDAC6 (Homo sapiens, UniProt Q9UBN7); test: Inhibition of HDAC6 (unknown origin) using fluorogenic tetrapeptide RHKK(Ac) substrate by fluorescence assay
T2 sequence (Q9UBN7 whole entry): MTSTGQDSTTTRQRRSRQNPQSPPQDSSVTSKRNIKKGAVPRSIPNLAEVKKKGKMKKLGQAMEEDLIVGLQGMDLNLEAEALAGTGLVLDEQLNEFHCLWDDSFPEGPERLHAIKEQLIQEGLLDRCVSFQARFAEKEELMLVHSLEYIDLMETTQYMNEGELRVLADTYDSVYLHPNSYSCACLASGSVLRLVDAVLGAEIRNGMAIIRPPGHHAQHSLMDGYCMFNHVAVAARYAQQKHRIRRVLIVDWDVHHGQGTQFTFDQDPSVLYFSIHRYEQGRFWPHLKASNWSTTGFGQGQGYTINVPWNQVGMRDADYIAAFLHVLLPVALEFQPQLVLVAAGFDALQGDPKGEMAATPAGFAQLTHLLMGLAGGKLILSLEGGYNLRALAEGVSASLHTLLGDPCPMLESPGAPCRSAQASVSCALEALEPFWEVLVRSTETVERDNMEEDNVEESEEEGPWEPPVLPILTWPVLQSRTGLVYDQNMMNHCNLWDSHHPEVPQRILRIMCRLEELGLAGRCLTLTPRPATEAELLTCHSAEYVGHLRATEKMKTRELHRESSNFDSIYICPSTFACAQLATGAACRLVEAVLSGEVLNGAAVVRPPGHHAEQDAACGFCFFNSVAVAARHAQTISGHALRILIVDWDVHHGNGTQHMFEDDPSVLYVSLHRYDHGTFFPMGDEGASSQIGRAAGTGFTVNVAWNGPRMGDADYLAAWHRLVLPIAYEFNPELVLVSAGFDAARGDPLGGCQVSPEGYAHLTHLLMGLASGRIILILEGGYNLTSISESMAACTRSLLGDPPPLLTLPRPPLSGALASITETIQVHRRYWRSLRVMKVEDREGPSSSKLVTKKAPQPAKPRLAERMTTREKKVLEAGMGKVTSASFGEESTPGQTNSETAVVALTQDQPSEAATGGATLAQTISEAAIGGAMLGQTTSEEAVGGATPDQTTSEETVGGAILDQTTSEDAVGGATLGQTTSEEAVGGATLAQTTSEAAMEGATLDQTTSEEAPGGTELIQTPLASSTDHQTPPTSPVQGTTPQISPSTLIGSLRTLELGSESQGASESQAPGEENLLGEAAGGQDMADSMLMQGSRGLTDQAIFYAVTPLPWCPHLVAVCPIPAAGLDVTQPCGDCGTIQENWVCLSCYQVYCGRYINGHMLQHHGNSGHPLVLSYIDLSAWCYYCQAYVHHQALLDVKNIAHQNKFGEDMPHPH

Histone deacetylase 8 = biological target: T3, Histone deacetylase 8 (Homo sapiens, UniProt Q9BY41); test: Inhibition of HDAC8 (unknown origin) using fluorogenic tetrapeptide RHK(Ac)K(Ac) substrate by fluorescence assay
T3 sequence (Q9BY41 whole entry): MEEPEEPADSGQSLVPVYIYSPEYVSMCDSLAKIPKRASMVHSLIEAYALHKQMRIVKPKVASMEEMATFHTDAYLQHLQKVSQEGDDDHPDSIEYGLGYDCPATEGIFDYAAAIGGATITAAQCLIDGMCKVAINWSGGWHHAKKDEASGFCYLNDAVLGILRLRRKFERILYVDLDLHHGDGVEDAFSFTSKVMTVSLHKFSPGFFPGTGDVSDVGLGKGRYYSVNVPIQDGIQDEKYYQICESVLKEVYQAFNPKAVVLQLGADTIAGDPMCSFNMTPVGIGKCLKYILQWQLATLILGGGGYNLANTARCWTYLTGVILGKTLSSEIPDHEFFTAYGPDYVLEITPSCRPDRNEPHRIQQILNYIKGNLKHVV

[3] = biological target: T4, Polyamine deacetylase HDAC10 (Homo sapiens, UniProt Q969S8); test: Inhibition of HDAC10 (unknown origin) using fluorogenic tetrapeptide RHKK(Ac) substrate by fluorescence assay
T4 sequence (Q969S8 whole entry): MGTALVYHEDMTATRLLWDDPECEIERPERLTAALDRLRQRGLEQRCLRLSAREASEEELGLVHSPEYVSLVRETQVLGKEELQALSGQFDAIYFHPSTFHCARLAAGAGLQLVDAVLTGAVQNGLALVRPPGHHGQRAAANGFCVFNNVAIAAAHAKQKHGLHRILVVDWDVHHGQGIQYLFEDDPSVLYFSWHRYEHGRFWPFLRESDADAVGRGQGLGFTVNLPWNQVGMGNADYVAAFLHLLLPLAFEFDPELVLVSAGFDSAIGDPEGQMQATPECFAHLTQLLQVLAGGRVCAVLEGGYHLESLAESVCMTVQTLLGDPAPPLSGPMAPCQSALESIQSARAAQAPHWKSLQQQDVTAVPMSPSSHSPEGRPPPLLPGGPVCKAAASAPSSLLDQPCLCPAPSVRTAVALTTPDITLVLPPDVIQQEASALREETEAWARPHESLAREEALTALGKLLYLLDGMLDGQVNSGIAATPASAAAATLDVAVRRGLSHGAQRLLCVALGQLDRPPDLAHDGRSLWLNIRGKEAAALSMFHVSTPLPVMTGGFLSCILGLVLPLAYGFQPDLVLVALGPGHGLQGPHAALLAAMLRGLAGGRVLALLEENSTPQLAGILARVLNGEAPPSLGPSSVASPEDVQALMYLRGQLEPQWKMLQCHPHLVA

Histone deacetylase 3 = Histone deacetylase 3 (Homo sapiens, UniProt O15379); test: Inhibition of HDAC3 (unknown origin) using fluorogenic tetrapeptide RHKK(Ac) substrate by fluorescence assay
Histone deacetylase 3, sequence (O15379 whole entry): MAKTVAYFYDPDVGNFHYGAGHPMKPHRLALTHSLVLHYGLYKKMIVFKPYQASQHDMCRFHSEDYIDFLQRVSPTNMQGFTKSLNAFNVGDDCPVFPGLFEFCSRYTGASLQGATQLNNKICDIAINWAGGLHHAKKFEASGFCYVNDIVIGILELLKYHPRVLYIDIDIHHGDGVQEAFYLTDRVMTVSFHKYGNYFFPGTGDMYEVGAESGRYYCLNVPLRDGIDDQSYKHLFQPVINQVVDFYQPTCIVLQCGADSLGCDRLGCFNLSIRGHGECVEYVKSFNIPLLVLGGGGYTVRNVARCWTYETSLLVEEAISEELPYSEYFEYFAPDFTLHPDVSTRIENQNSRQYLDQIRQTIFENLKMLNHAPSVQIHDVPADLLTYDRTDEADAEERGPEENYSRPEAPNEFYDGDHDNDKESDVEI

Histone deacetylase 1 = Histone deacetylase 1 (Homo sapiens, UniProt Q13547); test: Inhibition of HDAC1 (unknown origin) using fluorogenic tetrapeptide RHKK(Ac) substrate by fluorescence assay
Histone deacetylase 1, sequence (Q13547 whole entry): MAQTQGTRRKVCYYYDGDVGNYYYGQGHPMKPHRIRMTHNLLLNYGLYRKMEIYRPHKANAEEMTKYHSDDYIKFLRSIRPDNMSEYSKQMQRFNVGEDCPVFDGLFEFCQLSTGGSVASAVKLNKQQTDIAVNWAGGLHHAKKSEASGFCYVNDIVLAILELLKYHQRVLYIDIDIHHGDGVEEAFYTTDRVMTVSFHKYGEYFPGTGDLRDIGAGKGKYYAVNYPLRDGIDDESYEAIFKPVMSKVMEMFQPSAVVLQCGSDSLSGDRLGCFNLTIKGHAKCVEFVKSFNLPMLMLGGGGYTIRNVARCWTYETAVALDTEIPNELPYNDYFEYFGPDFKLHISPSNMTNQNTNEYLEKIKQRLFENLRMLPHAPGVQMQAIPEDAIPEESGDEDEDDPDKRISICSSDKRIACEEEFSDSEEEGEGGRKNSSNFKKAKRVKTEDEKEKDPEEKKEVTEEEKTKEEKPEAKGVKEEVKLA

Histone deacetylase [4] = test: Inhibition of HDAC-mediated tubulin deacetylation in human NCI-H460 cells after 3 hrs by Western blot analysis; assay type: cell-based
Procedure, shortened: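 Cells (NCI-H460) were treated for 3 h with graded concentrations. The cytoplasmic fraction was collected after HNB/1% NP-40 lysis and centrifugation of nuclei at 2000g. This fraction was resolved by SDS-PAGE and probed for acetylated α-tubulin against α-tubulin and β-actin. Bands were detected by ECL and quantified by densitometry after normalization; IC50 fitted; means of at least two experiments.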

[5] = Cytotoxicity against human HCT116 cells after 24 hrs by SRB assay; assay type: functional, cell-based; conditions: HCT-116, 24 h
Procedure, shortened: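 HCT116 cells were cultured in McCoy's 5A with L-glutamine, 10% heat-inactivated FCS and 50 μg/mL gentamicin. After seeding at about 10% confluence and a 24 h recovery, they received drug for 24 h. Drug was washed out and cells were incubated 48 h more before SRB staining. IC50 is the 50% cell-number reduction versus vehicle, from fitted dose–response curves; means of at least two experiments.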

Histone deacetylase [6] = test: Inhibition of HDAC-mediated histone H4 deacetylation in human NCI-H460 cells after 3 hrs by Western blot analysis; assay type: cell-based
Procedure, shortened: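 NCI-H460 cells were plated the day before and treated 3 h across a dose range. Cells were washed with DPBS containing 5 mM NaB and lysed in HNB buffer with 1% NP-40. Histones were acid-extracted from nuclei with 0.4 equiv/L H2SO4 and precipitated with acetone. Blots were probed for acetyl-H4 against total H4. Read-out was ECL and densitometry after normalization; IC50 fitted; means of at least two experiments.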

[7] = biological target: T5, Protein deacetylase HDAC6 (Homo sapiens) (UniProt Q9UBN7); test: Inhibition of HDAC6 (unknown origin) using fluorogenic tetrapeptide RHKK(Ac) substrate at <50 uM by fluorescence assay; procedure, shortened: as §1
T5 sequence (whole entry): T2 sequence (Q9UBN7 whole entry)

[8] = biological target: T6, Histone deacetylase 8 (Homo sapiens) (UniProt Q9BY41); test: Inhibition of HDAC8 (unknown origin) using fluorogenic tetrapeptide RHK(Ac)K(Ac) substrate at <50 uM by fluorescence assay
T6 sequence (whole entry): T3 sequence (Q9BY41 whole entry)
Procedure, shortened: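 The HDAC8 assay used the diacetylated fluorogenic substrate RHK(Ac)K(Ac) at 50 μM.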

SMILES: CCOC(=O)SCCCCCCC(=O)Nc1ccccc1
solubility [1]: > 1000 µg/mL

SMILES: CC(=O)SCCCCC[C@H](NC(=O)[C@@H]1CCCC(=O)N1)C(=O)Nc1cccc(C)c1
IC50 (NCI-H460): 60 nM

SMILES: O=C1CCC[C@@H](C(=O)N[C@@H](CCCCCSSCCCCC[C@H](NC(=O)[C@@H]2CCCC(=O)N2)C(=O)Nc2ccccc2)C(=O)Nc2ccccc2)N1
IC50 (NCI-H460): 5400 nM

SMILES: CC(=O)SCCCCC[C@H](NC(=O)[C@H]1CCC(=O)N1)C(=O)Nc1cccc(C(F)(F)F)c1
IC50 (NCI-H460): 30 nM

SMILES: O=C(CCCCCCS)N1CCc2ccccc2C1
IC50 (Histone deacetylase 11): 949 nM
inhibition (Histone deacetylase 2): inactive
inhibition [7]: inactive
inhibition [8]: inactive
IC50 [3]: 2930 nM
IC50 (Histone deacetylase 3): 35800 nM
IC50 (Histone deacetylase 1): 1750 nM

SMILES: CC(C)C(=O)SCCCCCCC(=O)Nc1ccccc1
solubility [1]: > 1000 µg/mL

Second part, led by results:

solubility [1]: > 1000 µg/mL
SMILES: CC(=O)SCCCCCCC(=O)Nc1ccccc1

IC50 (Histone deacetylase 11): 293 nM
inhibition (Histone deacetylase 2): inactive
IC50 [2]: 582 nM
IC50 (Histone deacetylase 8): 2230 nM
IC50 [3]: 6000 nM
IC50 (Histone deacetylase 3): 6330 nM
IC50 (Histone deacetylase 1): 2900 nM
SMILES: O=C1CCC[C@@H](C(=O)N[C@@H](CCCCCS)C(=O)N2CCc3ccccc3C2)N1

IC50 (Histone deacetylase [4]): 100 nM
IC50 (Histone deacetylase [6]): 100 nM
SMILES: CC(=O)SCCCCC[C@H](NC(=O)[C@@H]1CCCC(=O)N1)C(=O)Nc1ccccc1
IC50 (NCI-H460): 100 nM
IC50 [5]: 130 nM

From ChEMBL document CHEMBL3352570, “ST7612AA1, a thioacetate-ω(γ-lactam carboxamide) derivative selected from a novel generation of oral HDAC inhibitors” (J Med Chem, 2014)
